Active and inactive are the calls of the source. The rule behind the calls is not given here.
How the values were obtained:
[1] = molecular target: Xanthine dehydrogenase/oxidase (Bos taurus, UniProt P80457); experiment: Inhibition of bovine xanthine oxidase assessed as reduction in uric acid formation using xanthine as substrate incubated for 3 mins by microplate assay
[2] = Toxicity in ICR mouse model of xanthine/potassium oxonate-induced hyperuricemia assessed as urea nitrogen level at 5 mg/kg, ig qd treated subsequently for 7 days relative to control; type: organism-based; details: in vivo, po, 168 h, time 7 day
Procedure, shortened: (§1)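 Long-term model in ICR mice: potassium oxonate 250 mg/kg s.c. plus hypoxanthine 150 mg/kg i.p. at 9:00 AM, once daily for 7 days. Compound dosed intragastrically at 5 mg/kg (0.5% CMC-Na suspension) at 10:00 AM for 7 days. Serum obtained by centrifugation at 4000 r/min for 10 min and stored at −80 °C. Uric acid, creatinine and urea nitrogen measured with diagnostic kits; n = 8.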

[3] = tested on: Mus musculus; experiment: Hypouricemic activity in ICR mouse model of xanthine/potassium oxonate-induced long term hyperuricemia assessed as decrease in serum uric acid level at 5 mg/kg, ig qd treated subsequently for 7 days relative to control; type: functional, organism-based; details: time 7.0 day; procedure, shortened: as §1
[4] = tested on: Mus musculus; experiment: Hypouricemic activity in ICR mouse model of xanthine/potassium oxonate-induced acute hyperuricemia assessed as decrease in serum uric acid level at 5 mg/kg, ig relative to control; type: functional, organism-based; details: TDE = time-dependent effect
Procedure, shortened: (§2)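 ICR mice (18–22 g), acclimatized ≥1 week. Acute hyperuricemia induced by potassium oxonate 250 mg/kg s.c. plus hypoxanthine 400 mg/kg i.p., both in saline. Baseline tail blood taken at 1 h, then compound given intragastrically at 5 mg/kg as a suspension in 0.5% CMC-Na; model group received vehicle. […] Mean ± S.D.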

[5] = tested on: Mus musculus; experiment: Hypouricemic activity in ICR mouse model of xanthine/potassium oxonate-induced acute hyperuricemia assessed as decrease in serum uric acid level at 5 mg/kg, ig measured after 4 hrs relative to control; type: functional, organism-based; procedure, shortened: as §2
[6] = Toxicity in ICR mouse model of xanthine/potassium oxonate-induced hyperuricemia assessed as creatinine level at 5 mg/kg, ig qd treated subsequently for 7 days relative to control; type: organism-based; details: in vivo, po, 168 h, time 7 day; procedure, shortened: as §1

Chain of Xanthine dehydrogenase/oxidase (P80457 whole entry): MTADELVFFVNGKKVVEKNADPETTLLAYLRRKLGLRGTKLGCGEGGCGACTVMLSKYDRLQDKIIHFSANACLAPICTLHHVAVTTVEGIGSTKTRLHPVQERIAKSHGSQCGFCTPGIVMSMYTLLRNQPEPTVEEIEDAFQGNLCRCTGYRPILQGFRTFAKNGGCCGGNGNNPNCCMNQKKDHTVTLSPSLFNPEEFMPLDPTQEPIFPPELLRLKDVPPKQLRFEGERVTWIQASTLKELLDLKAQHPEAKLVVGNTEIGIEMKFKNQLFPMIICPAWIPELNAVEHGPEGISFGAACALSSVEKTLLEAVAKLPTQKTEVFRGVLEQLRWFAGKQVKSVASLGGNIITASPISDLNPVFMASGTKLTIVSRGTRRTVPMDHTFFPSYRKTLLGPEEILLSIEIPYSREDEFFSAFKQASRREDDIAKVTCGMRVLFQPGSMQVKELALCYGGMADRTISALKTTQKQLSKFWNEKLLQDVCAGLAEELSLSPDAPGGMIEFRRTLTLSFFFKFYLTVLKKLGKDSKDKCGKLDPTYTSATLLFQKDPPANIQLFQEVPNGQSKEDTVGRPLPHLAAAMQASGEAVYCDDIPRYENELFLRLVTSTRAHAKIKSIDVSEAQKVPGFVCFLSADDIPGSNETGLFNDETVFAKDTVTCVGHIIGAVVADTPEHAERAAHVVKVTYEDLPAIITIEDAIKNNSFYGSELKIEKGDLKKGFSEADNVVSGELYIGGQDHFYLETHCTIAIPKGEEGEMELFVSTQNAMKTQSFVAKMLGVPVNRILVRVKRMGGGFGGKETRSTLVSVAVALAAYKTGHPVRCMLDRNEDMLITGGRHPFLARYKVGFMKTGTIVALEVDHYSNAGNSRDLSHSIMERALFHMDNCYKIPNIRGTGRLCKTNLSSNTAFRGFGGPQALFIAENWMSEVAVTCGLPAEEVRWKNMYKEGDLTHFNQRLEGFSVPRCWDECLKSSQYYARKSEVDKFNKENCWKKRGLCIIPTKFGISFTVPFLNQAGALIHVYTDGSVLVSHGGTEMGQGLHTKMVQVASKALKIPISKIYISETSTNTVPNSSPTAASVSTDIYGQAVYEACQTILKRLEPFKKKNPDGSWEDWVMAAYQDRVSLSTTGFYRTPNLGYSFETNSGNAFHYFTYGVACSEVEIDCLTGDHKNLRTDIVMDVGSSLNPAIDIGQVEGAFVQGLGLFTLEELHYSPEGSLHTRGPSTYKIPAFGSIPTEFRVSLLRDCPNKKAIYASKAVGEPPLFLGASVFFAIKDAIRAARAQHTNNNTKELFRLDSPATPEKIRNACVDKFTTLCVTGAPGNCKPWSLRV

Row | IC50 [1] | SMILES | also measured
1 | 27.1 nM | CC(C)CN(C)c1ccc(-n2cnc(C(=O)O)c2)cc1C#N | 
2 | 7.2 nM | CC(C)(C)c1ccc(-c2ccc(-n3cnc(C(=O)O)c3)cc2C#N)cc1 | Activity [2]: Toxic; Activity [3]: Active; Activity [4]: Tde; Activity [5]: Active; Activity [6]: Toxic
3 | 510 nM | CC(C)COc1ccc(-c2c[nH]c(C(=O)O)n2)cc1C#N | 
4 | 74.4 nM | COc1cccc(-c2ccc(-n3cnc(C(=O)O)c3)cc2C#N)c1 | 
5 | 948 nM | CCOc1ccc(-c2c[nH]c(C(=O)O)n2)cc1C#N | 
6 | 29.8 nM | CCC(CC)COc1ccc(-n2cnc(C(=O)O)c2)cc1C#N | 
7 | 55.6 nM | N#Cc1cc(-n2cnc(C(=O)O)c2)ccc1N1CCCCC1 | 
8 | 34.1 nM | N#Cc1cc(-n2cnc(C(=O)O)c2)ccc1N1CCCC1 | 
9 | 34.5 nM | COc1ccc(-c2ccc(-n3cnc(C(=O)O)c3)cc2C#N)cc1 | 
10 | 198 nM | CC(C)Oc1ccc(-n2cnc(C(=O)O)c2)cc1C#N | 
11 | 40.6 nM | CCC(CC)Oc1ccc(-n2cnc(C(=O)O)c2)cc1C#N | 
12 | 47.4 nM | N#Cc1cc(-n2cnc(C(=O)O)c2)ccc1OC1CCCCC1 | 
13 | 67.9 nM | CC(C)(C)COc1ccc(-n2cnc(C(=O)O)c2)cc1C#N | 
14 | 8 nM | N#Cc1cc(-n2cnc(C(=O)O)c2)ccc1N1CCCCCCC1 | Activity [2]: Toxic; Activity [3]: Active; Activity [4]: Tde; Activity [5]: Active; Activity [6]: Toxic
15 | 387 nM | N#Cc1cc(-c2c[nH]c(C(=O)O)n2)ccc1OC1CCCC1 | 
16 | 2160 nM | CC(C)COc1ccc(-c2cn(C)c(C(=O)O)n2)cc1C#N | 
17 | 30.5 nM | CC1CCN(c2ccc(-n3cnc(C(=O)O)c3)cc2C#N)CC1 | 
18 | 750 nM | CC(C)Oc1ccc(-c2c[nH]c(C(=O)O)n2)cc1C#N | 
19 | 73.9 nM | CCC(C)Oc1ccc(-n2cnc(C(=O)O)c2)cc1C#N (configuration not stated) | 
20 | 226 nM | CCOc1ccc(-n2cnc(C(=O)O)c2)cc1C#N | 
21 | 94.5 nM | CC(C)COc1ccc(-n2cnc(C(=O)O)c2)cc1C#N | 
22 | 63 nM | N#Cc1cc(-n2cnc(C(=O)O)c2)ccc1OC1CCCC1 | 
